{"source": "ChEMBL document CHEMBL4602675", "about": "“The Marine Natural Product Manzamine A Inhibits Cervical Cancer by Targeting the SIX1 Protein” (J Nat Prod, 2020)", "key": {"C-33-A [1]": {"system": "C-33-A", "test": "Induction of apoptosis in human C33A cells assessed as apoptotic cells at 4 uM after 48 hrs by Annexin V-FITC/PI double staining based flow cytometric analysis (reference value: 17.3%)", "format": "functional"}, "C-33-A [2]": {"system": "C-33-A", "test": "Cell cycle arrest in human C33A cells assessed as accumulation at Sub G1 phase at 4 uM after 72 hrs by propidium iodide staining based flow cytometric analysis (reference value: 0.7%)", "format": "functional", "how_it_was_run": "(§1)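 Cells in DMEM/10% FBS at 37 °C, 5% CO2 were given 4 μM for 24, 48 or 72 h, with DMSO as control. After trypsinization they were fixed in chilled 70% ethanol on ice for 30 min, treated with RNase A (1 mg/mL) for 30 min at room temperature, and stained with PI (20 μg/mL). At least 10 000 events were read by flow cytometry to give sub-G1, G0/G1, S and G2/M fractions; mean ± SEM.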"}, "Ca-Ski": {"system": "Ca-Ski", "test": "Induction of apoptosis in human CaSki cells assessed as viable cells at 4 uM after 24 hrs by Annexin V-FITC/PI double staining based flow cytometric analysis (reference value: 84%)", "format": "functional", "details": "read-out: Activity"}, "[3]": {"target": "T1, Protein E7 (Human papillomavirus 16) (UniProt P03129)", "T1 sequence (whole entry)": "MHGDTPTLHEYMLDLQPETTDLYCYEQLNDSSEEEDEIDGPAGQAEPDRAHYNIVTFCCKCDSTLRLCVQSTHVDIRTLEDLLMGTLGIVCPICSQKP", "test": "Inhibition of Human papillomavirus type16 derived E7 in human CaSki cells assessed as decrease in cyclin-D1 protein expression at 2 to 4 uM after 48 hrs by Western blot analysis", "format": "cell-based", "details": "Ca-Ski", "how_it_was_run": "(§2)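 Cells were seeded at 1 × 10^6 per 100 mm dish and treated next day with 2 or 4 μM for 48 h. They were trypsinised, PBS-washed and lysed in RIPA with protease inhibitors. Equal protein was run on SDS-PAGE and transferred to PVDF. Primary antibodies were used at 1:500, with BSA 3% for blocking and antibodies for CK2α, Rb and pRb, otherwise 5% milk in TBST. HRP secondary at 1:2000, chemiluminescence detection.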"}, "[4]": {"target": "T2, Homeobox protein SIX1 (Homo sapiens) (UniProt Q15475)", "T2 sequence (whole entry)": "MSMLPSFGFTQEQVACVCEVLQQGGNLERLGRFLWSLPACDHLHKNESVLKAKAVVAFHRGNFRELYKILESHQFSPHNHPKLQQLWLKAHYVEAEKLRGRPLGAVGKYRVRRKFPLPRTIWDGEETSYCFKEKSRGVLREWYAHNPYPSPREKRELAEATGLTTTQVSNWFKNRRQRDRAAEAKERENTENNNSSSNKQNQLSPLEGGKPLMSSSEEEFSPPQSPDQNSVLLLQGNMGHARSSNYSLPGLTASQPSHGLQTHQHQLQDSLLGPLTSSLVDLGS", "test": "Inhibition of SIX1 in human CaSki cells at 2 to 4 uM after 48 hrs by Western blot analysis", "format": "cell-based", "details": "Ca-Ski", "how_it_was_run": "as §2"}, "C-33-A [5]": {"system": "C-33-A", "test": "Inhibition of colony formation in human C33A cells at 2 to 4 uM afer 1 week by crystal violet staining based assay", "format": "functional, cell-based", "how_it_was_run": "(§3)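 Cells were grown in DMEM with 10% FBS, seeded at 1 × 10^3 cells/ml in six-well plates, incubated overnight, then exposed to 2 or 4 μM at 37 °C under 5% CO2 for one week. Colonies were fixed with 4% paraformaldehyde, stained with 0.5% crystal violet and photographed.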"}, "[6]": {"target": "Protein E6 (Human papillomavirus 16) (UniProt P03126)", "sequence (P03126 whole entry)": "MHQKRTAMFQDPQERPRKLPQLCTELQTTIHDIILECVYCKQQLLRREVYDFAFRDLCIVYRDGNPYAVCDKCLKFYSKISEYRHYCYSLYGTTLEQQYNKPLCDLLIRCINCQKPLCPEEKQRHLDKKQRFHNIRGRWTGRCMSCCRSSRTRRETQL", "test": "Inhibition of Human papillomavirus type16 derived E6 in human CaSki cells assessed as increase in p53 protein expression at 2 to 4 uM after 48 hrs by Western blot analysis", "format": "cell-based", "details": "Ca-Ski", "how_it_was_run": "as §2"}, "[7]": {"target": "T1, Protein E7 (Human papillomavirus 16)", "test": "Inhibition of Human papillomavirus type16 derived E7 in human SiHa cells assessed as decrease in phosphorylation of Rb at 2 to 4 uM after 48 hrs by Western blot analysis", "format": "cell-based", "how_it_was_run": "as §2"}, "HeLa [8]": {"system": "HeLa", "test": "Inhibition of colony formation in human HeLa cells at 2 to 4 uM afer 1 week by crystal violet staining based assay", "format": "functional, cell-based", "how_it_was_run": "as §3"}, "C-33-A [9]": {"system": "C-33-A", "test": "Cell cycle arrest in human C33A cells assessed as accumulation at G0/G1 phase at 4 uM after 24 hrs by propidium iodide staining based flow cytometric analysis (reference value: 58.4%)", "format": "functional", "how_it_was_run": "as §1"}, "HeLa [10]": {"system": "HeLa", "test": "Cell cycle arrest in human HeLa cells assessed as accumulation at Sub G1 phase at 4 uM after 48 hrs by propidium iodide staining based flow cytometric analysis (reference value: 2.1%)", "format": "functional", "how_it_was_run": "as §1"}, "HeLa [11]": {"system": "HeLa", "test": "Antiproliferative activity against human HeLa cells assessed as reduction in cell viability after 24 hrs by CellTiter-Glo assay", "format": "functional, cell-based", "how_it_was_run": "(§4)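 ATP-based luminescent viability readout. Cells were grown in DMEM with 10% FBS, 2 mM L-glutamine and penicillin-streptomycin at 37 °C, 5% CO2. 2 × 10^4 cells/well were seeded, then exposed the next day to 0–40 μM for 24, 48 or 72 h. % viability = 100 × treated/control. IC50 was fitted from a sigmoid dose-response curve. Run at least three times in quadruplicate; mean ± SEM.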"}, "HeLa [12]": {"system": "HeLa", "test": "Cell cycle arrest in human HeLa cells assessed as accumulation at G2/M phase at 4 uM after 72 hrs by propidium iodide staining based flow cytometric analysis (reference value: 12.6%)", "format": "functional", "how_it_was_run": "as §1"}, "[13]": {"target": "Casein kinase II subunit alpha (Homo sapiens) (UniProt P68400)", "sequence (P68400 whole entry, looked up)": "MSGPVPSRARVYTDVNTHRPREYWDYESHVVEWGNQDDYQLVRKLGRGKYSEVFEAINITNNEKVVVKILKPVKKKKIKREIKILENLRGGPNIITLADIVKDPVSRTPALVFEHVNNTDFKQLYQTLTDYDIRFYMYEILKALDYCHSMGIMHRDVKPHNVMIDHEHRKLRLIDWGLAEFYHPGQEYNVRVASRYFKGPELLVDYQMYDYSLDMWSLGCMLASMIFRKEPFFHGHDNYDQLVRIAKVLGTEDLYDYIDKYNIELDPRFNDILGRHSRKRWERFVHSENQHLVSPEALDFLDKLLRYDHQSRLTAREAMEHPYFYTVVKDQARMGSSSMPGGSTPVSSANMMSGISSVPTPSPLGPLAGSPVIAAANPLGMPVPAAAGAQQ", "test": "Potency index, ratio for inhibition activity of apigenin to test compound for inhibition of CK2alpha in human CaSki cells after 48 hrs by Western blot analysis", "format": "cell-based", "details": "Ca-Ski", "how_it_was_run": "(§5)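 Cells plated at 1 × 10^6 per 100 mm dish and treated next day for 48 h with test compound (2 or 4 μM) or apigenin (10, 20 or 40 μM). RIPA lysates with protease inhibitors; equal protein loaded for SDS-PAGE, then PVDF transfer. Blocked in 5% milk/TBST (3% BSA for CK2α); anti-SIX1 or anti-CK2α 1:500, HRP secondary 1:2000; chemiluminescent detection.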"}, "C-33-A [14]": {"system": "C-33-A", "test": "Antiproliferative activity against human C33A cells assessed as reduction in cell viability after 24 hrs by CellTiter-Glo assay", "format": "functional, cell-based", "how_it_was_run": "as §4"}, "Keratinocyte": {"system": "Keratinocyte", "test": "Cytotoxicity against human Keratinocytes assessed as reduction in cell viability 2 to 4 uM incubated up to 72 hrs by CellTiter-Glo assay", "format": "cell-based"}, "[15]": {"target": "T2, Homeobox protein SIX1 (Homo sapiens)", "test": "Potency index, ratio for inhibition activity of apigenin to test compound for inhibition of SIX1 in human SiHa cells after 48 hrs by Western blot analysis", "format": "cell-based", "how_it_was_run": "as §5"}, "[16]": {"target": "Protein E6 (human papillomavirus 18) (UniProt P06463)", "sequence (P06463 whole entry)": "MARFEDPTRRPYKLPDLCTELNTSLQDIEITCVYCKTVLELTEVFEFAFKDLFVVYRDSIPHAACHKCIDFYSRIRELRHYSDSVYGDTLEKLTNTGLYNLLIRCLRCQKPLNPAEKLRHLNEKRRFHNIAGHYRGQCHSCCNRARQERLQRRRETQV", "test": "Inhibition of Human papillomavirus type18 derived E6 in human HeLa cells assessed as increase in p21 protein expression at 2 to 4 uM after 48 hrs by Western blot analysis", "format": "cell-based", "how_it_was_run": "as §2"}, "C-33-A [17]": {"system": "C-33-A", "test": "Cell cycle arrest in human C33A cells assessed as accumulation at G2/M phase at 4 uM after 24 hrs by propidium iodide staining based flow cytometric analysis (reference value: 26.2%)", "format": "functional", "how_it_was_run": "as §1"}, "C-33-A [18]": {"system": "C-33-A", "test": "Cell cycle arrest in human C33A cells assessed as accumulation at Sub G1 phase at 4 uM after 48 hrs by propidium iodide staining based flow cytometric analysis (reference value: 0.8%)", "format": "functional", "how_it_was_run": "as §1"}, "[19]": {"target": "Casein kinase II subunit alpha (Homo sapiens) (UniProt P68400)", "test": "Inhibition of CK2alpha in human SiHa cells at 2 to 4 uM after 48 hrs by Western blot analysis", "format": "cell-based", "how_it_was_run": "as §2"}, "SiHa": {"system": "SiHa", "test": "Cell cycle arrest in human SiHa cells assessed as accumulation at G2/M phase at 4 uM after 24 hrs by propidium iodide staining based flow cytometric analysis (reference value: 17%)", "format": "functional", "how_it_was_run": "as §1"}}, "note": "pIC50: −log10 of the molar value. Active and inactive are the calls of the source. The rule behind the calls is not given here."}
{"molecule": "O[C@]12C=C(c3nccc4c3[nH]c3ccccc34)[C@@H]3CCN(CCCC/C=C\\CC1)C[C@@]31C[C@@H]3/C=C\\CCCCN3[C@H]12", "note": "[MANZAMINE A]", "values": [{"measurement": "Activity", "setting": "C-33-A [1]", "value": 36.5, "unit": "%"}, {"measurement": "Activity", "setting": "C-33-A [2]", "value": 31.3, "unit": "%"}, {"measurement": "viability at 4 µM", "setting": "Ca-Ski", "value": 81.4, "unit": "%"}, {"measurement": "inhibition", "setting": "[3]", "value": "Active"}, {"measurement": "inhibition", "setting": "[4]", "value": "Active"}, {"measurement": "inhibition", "setting": "C-33-A [5]", "value": "Active"}, {"measurement": "inhibition", "setting": "[6]", "value": "Active"}, {"measurement": "inhibition", "setting": "[7]", "value": "Active"}, {"measurement": "inhibition", "setting": "HeLa [8]", "value": "Active"}, {"measurement": "Activity", "setting": "C-33-A [9]", "value": 58.5, "unit": "%"}, {"measurement": "Activity", "setting": "HeLa [10]", "value": 5.1, "unit": "%"}, {"measurement": "pIC50", "setting": "HeLa [11]", "value": 4.93}, {"measurement": "Activity", "setting": "HeLa [12]", "value": 16.2, "unit": "%"}, {"measurement": "Ratio", "setting": "[13]", "value": 10}, {"measurement": "pIC50", "setting": "C-33-A [14]", "value": 5.28}, {"measurement": "Activity", "setting": "Keratinocyte", "value": "Non-Toxic"}, {"measurement": "Ratio", "setting": "[15]", "value": 10}, {"measurement": "inhibition", "setting": "[16]", "value": "inactive"}, {"measurement": "Activity", "setting": "C-33-A [17]", "value": 24.6, "unit": "%"}, {"measurement": "Activity", "setting": "C-33-A [18]", "value": 19.2, "unit": "%"}, {"measurement": "inhibition", "setting": "[19]", "value": "Active"}, {"measurement": "Activity", "setting": "SiHa", "value": 9.2, "unit": "%"}]}
